Laboratory results taken from ChEMBL document CHEMBL4138041, “Synthesis and biological activity evaluation of novel peroxo-bridged derivatives as potential anti-hepatitis B virus agents” (Medchemcomm, 2017).
Converted amounts (≈) assume the structure as drawn.

Assays:
[1] = tested on: Hepatitis B virus; assay: Antiviral activity against Hepatitis B virus infected in human HepG2.2.15 cells assessed as inhibition of HBeAg secretion at 3.13 ug/ml after 4 days by ELISA relative to control; type: functional; conditions: HepG2.2.15, 96 h
Outline: (§1)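 HepG2.2.15 cells in DMEM with nonessential amino acids, sodium pyruvate and 10% heat-inactivated FBS, 37 °C, 5% CO2, seeded at 1.0×10^5 cells/mL. Treated at 3.13 µg/mL for 4 or 8 days. Cleared supernatant stored at -20 °C, then HBsAg/HBeAg measured by ELISA, OD 450 nm. % inhibition = (1 − sample OD/untreated control OD)×100.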

[2] = tested on: Hepatitis B virus; assay: Antiviral activity against Hepatitis B virus infected in human HepG2.2.15 cells assessed as inhibition of HBeAg secretion at 3.13 ug/ml after 8 days by ELISA relative to control; type: functional; conditions: HepG2.2.15, 192 h; outline: as §1
[3] = tested on: Hepatitis B virus; assay: Antiviral activity against Hepatitis B virus infected in human HepG2.2.15 cells assessed as inhibition of HBsAg secretion at 3.13 ug/ml after 8 days by ELISA relative to control; type: functional; conditions: HepG2.2.15, 192 h; outline: as §1
[4] = tested on: Hepatitis B virus; assay: Antiviral activity against Hepatitis B virus infected in human HepG2.2.15 cells assessed as inhibition of HBsAg secretion at 3.13 ug/ml after 4 days by ELISA relative to control; type: functional; conditions: HepG2.2.15, 96 h; outline: as §1
[5] = tested on: HepG2 2.2.15; assay: (§2) Cytotoxicity against human HepG2.2.15 cells after 4 days by MTS assay; type: cell-based; conditions: hepg2 2.2.15, 96 h
Outline: (§3)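 HepG2.2.15 cells seeded at 1.0×10^5 cells/mL, grown 24 h at 37 °C in 5% CO2, then exposed to various concentrations (ethanol-dissolved) for 4 days. Medium removed and MTS added for 3 h at 37 °C. Absorbance read at 490 nm. % inhibition = (1 − sample OD/untreated control OD)×100.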

[6] = Therapeutic index, ratio of TC50 for human HepG2.2.15 cells to IC50 for Hepatitis B virus infected in human HepG2.2.15 cells assessed as inhibition of HBeAg secretion after 4 days; type: toxicity, cell-based; conditions: read-out: TI
[7] = Acute toxicity in ICR mouse assessed as mortality rate at 1000 mg/kg, ip measured up to 14 days relative to control; type: organism-based; conditions: in vivo
Outline: (§4)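 Kunming mice of both sexes, 18-22 g, six groups of six matched for weight and size, single intraperitoneal injection at 56, 178, 350, 422, 750 or 1000 mg/kg. General behaviour observed at 1, 4 and 24 h, then followed up to 14 days for behaviour, toxic effects and mortality. LD50 with 95% confidence interval derived from the dose groups.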

[8] = tested on: Hepatitis B virus; assay: Antiviral activity against Hepatitis B virus infected in human HepG2.2.15 cells assessed as inhibition of HBeAg secretion after 8 days by ELISA; type: functional, organism-based; conditions: HepG2.2.15, 192 h
Outline: (§5)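 HepG2.2.15 cells kept as monolayers in DMEM with nonessential amino acids, sodium pyruvate and 10% heat-inactivated FBS, 37 °C, 5% CO2. Seeded at 1.0×10^5 cells/mL in 96-well plates and exposed to a range of concentrations (ethanol-dissolved) for 4 or 8 days. Supernatant HBsAg/HBeAg measured by ELISA at 450 nm. % inhibition = (1 − sample OD/untreated control OD)×100.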

[9] = Acute toxicity in ICR mouse assessed as mortality rate at 178 mg/kg, ip measured up to 14 days relative to control; type: organism-based; conditions: in vivo; outline: as §4
[10] = Acute toxicity in ICR mouse assessed as mortality rate at 750 mg/kg, ip measured up to 14 days relative to control; type: organism-based; conditions: in vivo; outline: as §4
[11] = tested on: Hepatitis B virus; assay: Antiviral activity against Hepatitis B virus infected in human HepG2.2.15 cells assessed as inhibition of HBsAg secretion after 8 days by ELISA; type: functional, organism-based; conditions: HepG2.2.15, 192 h; outline: as §5
[12] = Therapeutic index, ratio of TC50 for human HepG2.2.15 cells to IC50 for Hepatitis B virus infected in human HepG2.2.15 cells assessed as inhibition of HBeAg secretion after 8 days; type: toxicity, cell-based; conditions: read-out: TI
[13] = as §2; type: cell-based, HepG2 2.2.15; conditions: HepG2.2.15 cells, read-out: TC50; outline: as §3
[14] = tested on: Hepatitis B virus; assay: Antiviral activity against Hepatitis B virus infected in human HepG2.2.15 cells assessed as inhibition of HBeAg secretion after 4 days by ELISA; type: functional, organism-based; conditions: HepG2.2.15, 96 h; outline: as §5
[15] = Therapeutic index, ratio of TC50 for human HepG2.2.15 cells to IC50 for Hepatitis B virus infected in human HepG2.2.15 cells assessed as inhibition of HBsAg secretion after 4 days; type: toxicity, cell-based; conditions: read-out: TI
[16] = Therapeutic index, ratio of TC50 for human HepG2.2.15 cells to IC50 for Hepatitis B virus infected in human HepG2.2.15 cells assessed as inhibition of HBsAg secretion after 8 days; type: toxicity, cell-based; conditions: read-out: TI
[17] = tested on: Hepatitis B virus; assay: Antiviral activity against Hepatitis B virus infected in human HepG2.2.15 cells assessed as inhibition of HBsAg secretion after 4 days by ELISA; type: functional, organism-based; conditions: HepG2.2.15, 96 h; outline: as §5
[18] = Acute toxicity in ICR mouse assessed as mortality rate at 422 mg/kg, ip measured up to 14 days relative to control; type: organism-based; conditions: in vivo; outline: as §4

Compound | inhibition at 3.13 µg/mL [1] | inhibition at 3.13 µg/mL [2] | inhibition at 3.13 µg/mL [3] | inhibition at 3.13 µg/mL [4] | Activity [5] | selectivity ratio at 96 h [6] | mortality at 336 h [7] | IC50 [8] | mortality at 336 h [9] | mortality at 336 h [10] | IC50 [11] | selectivity ratio at 192 h [12] | CC50 at 96 h [13] | IC50 [14] | selectivity ratio at 96 h [15] | selectivity ratio at 192 h [16] | IC50 [17] | mortality at 336 h [18]
Nc1ccn([C@H]2CS[C@@H](CO)O2)c(=O)n1 | 4.94% | -9.22% | -0.44% | 5.68% |  |  |  |  |  |  |  |  |  |  |  |  |  | 
CCC(CC[C@@H](C)[C@H]1CC[C@@H]2[C@]1(C)CC[C@H]1[C@]23C=C[C@@]2(C[C@@H](OC(C)=O)CC[C@]12C)OO3)C(C)C (some centres not stated) | 25.6% | 25.8% | 28.8% | 26.7% | Dose-dependent effect |  |  |  |  |  |  |  |  |  |  |  |  | 
CCC(CC[C@@H](C)[C@H]1CC[C@@H]2[C@]1(C)CC[C@H]1[C@]23C=C[C@@]2(CC(=O)CC[C@]12C)OO3)C(C)C (some centres not stated) | 3.28% | 2.36% | 5.7% | 1.91% | Dose-dependent effect |  |  |  |  |  |  |  |  |  |  |  |  | 
CC(C)CCC[C@@H](C)[C@H]1CC[C@@H]2[C@]1(C)CC[C@H]1[C@]23C=C[C@@]2(CC(=O)CC[C@]12C)OO3 | 54.1% | 58.7% | 77.5% | 72.3% | Dose-dependent effect | 5.51 | 100% | 2.95 µg/mL (≈ 7.11 µM) | 0% | 100% | 2.59 µg/mL (≈ 6.25 µM) | 3.47 | 10.2 µg/mL (≈ 24.7 µM) | 1.86 µg/mL (≈ 4.49 µM) | 5.79 | 3.4 | 1.78 µg/mL (≈ 4.29 µM) | 67%
CCC(CC[C@@H](C)[C@H]1CC[C@@H]2[C@]1(C)CC[C@H]1[C@]23C=C[C@@]2(C[C@@H](O)CC[C@]12C)OO3)C(C)C (some centres not stated) | 2.88% | 10.3% | 20% | 19% | Dose-dependent effect |  |  |  |  |  |  |  |  |  |  |  |  | 
CC(=O)O[C@H]1CC[C@]2(C)[C@H]3CC[C@]4(C)[C@@H]([C@H](C)CCCC(C)C)CC[C@H]4[C@@]34C=C[C@@]2(C1)OO4 | 3.51% | 7.56% | 13.8% | 13% | Dose-dependent effect |  |  |  |  |  |  |  |  |  |  |  |  | 
CC(C)CCC[C@@H](C)[C@H]1CC[C@@H]2[C@]1(C)CC[C@H]1[C@]23C=C[C@@]2(C[C@@H](O)CC[C@]12C)OO3 | 1.35% | 2.55% | 1.56% | 1.2% | Dose-dependent effect |  |  |  |  |  |  |  |  |  |  |  |  | 
